Experimental data taken from ChEMBL document CHEMBL2040749, “Novel polycyclic 'cage'-1,2-diamines as potential anti-tuberculosis agents” (2012).

The molecules below were run on Mycobacterium tuberculosis (assay: Antitubercular activity against Mycobacterium tuberculosis H37Rv ATCC 25177after 21 days by BACTEC MGIT 960 method). Details: 504 h.
Type: functional
Procedure, shortened: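 Compounds dissolved in 100% methanol (10 mg/mL stock), sonicated, filter-sterilised, diluted in sterile water; twofold serial dilutions, working range 8 to 0.125 µg/mL. Strains grown in Middlebrook 7H9 + OADC at 37 °C; inoculum adjusted to McFarland 1, diluted tenfold to 10^5 CFU/mL into MGIT tubes. Drug-free control received a 1:100 inoculum. MIC is the lowest dilution negative when the control turns positive. Triplicate.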

Structure (SMILES)	MIC
CC(C)=CCC/C(C)=C/CNCCNC1C2CC3CC(C2)CC1C3.Cl.Cl (stereo not drawn)	0.5 µg/mL
CC(C)=CCC/C(C)=C/CNC(=O)CN1[C@H]2C3C4CC5C6C4C2C6[C@@]1(O)C53 (mixture of isomers)	1 µg/mL
CC(C)=CCC/C(C)=C/CNCC(=O)N[C@]12O[C@H]3C4C5CC(C6C5C3C61)C42 (mixture of isomers)	1 µg/mL
CC(C)=CCC/C(C)=C/CNCCN[C@@H]1C2C3CC4C5C3CC2C5C41.Cl.Cl (mixture of isomers)	1 µg/mL
CC(C)=CCC/C(C)=C/CNCCN[C@]12O[C@H]3C4C5CC(C6C5C3C61)C42.Cl.Cl (mixture of isomers)	1 µg/mL
CC(C)=CCC/C(C)=C/CNCCN[C@@H]1C2C3CC4C5C3C1C5[C@@H](O)C42.Cl.Cl (mixture of isomers)	0.5 µg/mL
CC(C)=CCC/C(C)=C/CNCCN1[C@H]2C3C4CC5C6C4C2C6[C@@]1(O)C53.Cl.Cl (mixture of isomers)	1 µg/mL
CC(C)=CCC/C(C)=C/CNCCNC1C2C3CC4C5CC(C42)C1C53.Cl.Cl (racemic)	0.5 µg/mL
